What is called pIC50 is the negative decadic logarithm of the IC50, by convention in mol/L.

IC50 data for 18 compounds are collected here from ChEMBL document CHEMBL4311948, “Exploring the Natural Piericidins as Anti-Renal Cell Carcinoma Agents Targeting Peroxiredoxin 1” (J Med Chem, 2019).

pIC50: −log10 of the molar value. Bounds are passed on as bounds.

One assay relates to 786-0. Nature of the assay: Cytotoxicity against human 786-O cells assessed as reduction in cell viability measured after 72 hrs by CCK8 assay. The class given is functional, cell-based. The settings on record: 786-0, 72 h. The gist of the method: (§1)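 Cells were grown in 10% FBS medium: MEM for ACHN, RPMI1640 for OS-RC-2 and 786-O, DMEM for HK-2. They were seeded at 400–800 cells/well in 384-well plates and treated with a range of compound concentrations or solvent control, with sorafenib as positive control. After 72 h, CCK-8 absorbance was read at 450 nm in triplicate, and IC50 was taken from dose-response curves.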
(Tetrazolium dyes change colour on reduction, which living cells bring about.)

The test system of assay [1] is ACHN. As to the kind of experiment: Cytotoxicity against human ACHN cells assessed as reduction in cell viability measured after 72 hrs by CCK8 assay. It counts as functional, cell-based. The procedure, abridged: as §1
In a further assay the test system is OS-RC-2. Nature of the assay: Cytotoxicity against human OS-RC2 cells assessed as reduction in cell viability measured after 72 hrs by CCK8 assay. The class given is functional, cell-based. Particulars: OS-RC-2, 72 h; call rule not given here. The procedure, abridged: as §1
A further assay deals with HK-2. As to the kind of experiment: Cytotoxicity against human HK2 cells assessed as reduction in cell viability measured after 72 hrs by CCK8 assay. Particulars: HK-2, 72 h. The class given is cell-based. The gist of the method:
as §1

Assay [2] has as its system ACHN. As to the kind of experiment: Cytotoxicity against human ACHN cells harboring shPRDX1 gene assessed as reduction in cell viability measured after 72 hrs by CCK8 assay. Particulars: for pIC50: Homo sapiens, ACHN, 72 h, read-out: IC50. It counts as functional, cell-based. The gist of the method: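 Transfectants were selected with puromycin (1 μg/mL), and knockdown was confirmed by immunoblot. Viability was read by CCK-8 after 72 h of compound exposure in 384-well plates at 400–800 cells/well in MEM with 10% FBS, and IC50 was taken from dose-response curves.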

As for `COc1nc(C/C=C(\C)C/C=C/C=C/[C@@H](C)[C@@H](O[C@@H]2O[C@H](CO)[C@@H](O)[C@H](O)[C@H]2O)/C(C)=C/CO)c(C)c(O)c1OC`, the figures for the pIC50 in the assay with 786-0, in the assay with ACHN [1] and in the assay on OS-RC-2 were 4.55, 5.60 and 4.10, respectively.

As to `COc1nc(C/C=C(\C)C/C(C)=C/C(C)=C/[C@@H](C)[C@@H](O)[C@]2(C)O[C@H]2C)c(C)c(O)c1OC`, the negative-log IC50 (pIC50) in the assay on 786-0 is less than 4.00; with ACHN [1], less than 4.00; in the assay on OS-RC-2, 4.66; in the assay with HK-2, less than 4.00; in the assay on ACHN [2], less than 4.00.

For `C/C=C(\C)[C@H](O[C@@H]1O[C@H](CO)[C@@H](O)[C@H](O)[C@H]1O)[C@H](C)/C=C(C)/C=C/C/C(C)=C/Cc1nc(OC)c(OC)c(O[C@@H]2O[C@H](CO)[C@@H](O)[C@H](O)[C@H]2O)c1C`, the pIC50 in the assay on 786-0 is less than 4.00; in the assay on ACHN [1] it was 4.55; in the assay with OS-RC-2 it was less than 4.00; in the assay on HK-2, 5.96.

Turning to `C/C=C(\C)[C@H](O[C@@H]1O[C@H](CO[C@H]2O[C@H](CO)[C@H](O)[C@H](O)[C@H]2O)[C@@H](O)[C@H](O)[C@H]1O)[C@H](C)/C=C(C)/C=C/C/C(C)=C/Cc1nc(OC)c(OC)c(O)c1C`, the negative logarithm of the IC50 (pIC50) in the assay with 786-0 is less than 4.00; in the assay on ACHN [1], 5.35; in the assay on OS-RC-2 it was less than 4.00; in the assay on HK-2 it was less than 4.00; with ACHN [2], 5.05.

Turning to `C/C=C(\C)C(=O)[C@H](C)/C=C(C)/C=C/C/C(C)=C/Cc1nc(OC)c(OC)c(O)c1C`, the pIC50 with 786-0 is less than 4.00; in the assay with ACHN [1] it was less than 4.00; in the assay with OS-RC-2 it was 4.66; with ACHN [2], less than 4.00.

In the case of `C/C=C(\C)[C@H](O[C@@H]1O[C@H](CO)[C@@H](O)[C@H](O)[C@H]1O)[C@H](C)/C=C(\C)[C@@H](OC)[C@@H](O)C/C(C)=C/Cc1nc(OC)c(OC)c(O)c1C`, the values for the negative logarithm of the IC50 (pIC50) with 786-0, in the assay on ACHN [1] and in the assay on OS-RC-2 were less than 4.00, 5.62 and less than 4.00, respectively.

As to `COc1nc(C/C=C(\C)C/C(C)=C/C(C)=C/[C@@H](C)[C@@H](O)/C(C)=C/[C@](C)(O)[C@@H](C)O)c(C)c(O)c1OC`, the pIC50 with 786-0 was less than 4.00; in the assay on ACHN [1] it was 5.62; in the assay on OS-RC-2, 5.28; in the assay with HK-2 it was 4.36; in the assay on ACHN [2], 5.09.

In the case of `COc1nc(C/C=C(\C)C/C(C)=C/C(C)=C/[C@@H](C)[C@@H](O)/C(C)=C/[C@@](C)(O)[C@H](C)O)c(C)c(O)c1OC`, the negative-log IC50 (pIC50) with 786-0 is less than 4.00; in the assay with ACHN [1] it was 5.42; in the assay on OS-RC-2, 5.39; in the assay with HK-2 it was 4.20; with ACHN [2], 4.89.

For the compound `C/C=C/[C@H](O)[C@H](C)/C=C(C)/C=C/C/C(C)=C/Cc1nc(OC)c(OC)c(O)c1C`, the pIC50 is less than 4.00 in the assay on 786-0, 5.39 in the assay with ACHN [1], 4.96 with OS-RC-2 and 4.96 in the assay with ACHN [2].

Take `COc1nc(C/C=C(\C)C[C@H](O)[C@H](OC)/C(C)=C/[C@@H](C)[C@@H](O[C@@H]2O[C@H](CO)[C@@H](O)[C@H](O)[C@H]2O)/C(C)=C/CO)c(C)c(O)c1OC`: the figures for the pIC50 with 786-0, with ACHN [1] and in the assay on OS-RC-2 were less than 4.00, 4.22 and less than 4.00, respectively.

Regarding `COc1nc(C/C=C(\C)C/C=C/C(C)=C/[C@@H](C)[C@@H](O[C@@H]2O[C@H](CO)[C@@H](O)[C@H](O)[C@H]2O)/C(C)=C/CO)c(C)c(O)c1OC`, the negative logarithm of the IC50 (pIC50) is less than 4.00 in the assay on 786-0, 5.14 in the assay with ACHN [1], less than 4.00 with OS-RC-2 and less than 4.00 in the assay on HK-2. In the assay with ACHN [2] (achn), the IC50 result is listed as “Not Active”.

Take `COc1nc(C/C=C(\C)C/C=C/C(C)=C/[C@@H](C)[C@@H](O[C@@H]2O[C@H](CO[C@H]3O[C@H](CO)[C@H](O)[C@H](O)[C@H]3O)[C@@H](O)[C@H](O)[C@H]2O)/C(C)=C/CO)c(C)c(O)c1OC`: the pIC50 with 786-0, in the assay on ACHN [1], with OS-RC-2 and with HK-2 was less than 4.00 in each case.

For `COc1nc(C/C=C(\C)C/C=C/C(C)=C/[C@@H](C)[C@@H](O[C@@H]2O[C@H](CO[C@H]3O[C@H](CO)[C@@H](O)[C@H](O)[C@H]3O)[C@@H](O)[C@H](O)[C@H]2O)/C(C)=C/CO)c(C)c(O)c1OC`, the pIC50 in the assay on 786-0 is less than 4.00; in the assay on ACHN [1], 4.64; in the assay with OS-RC-2, less than 4.00; with HK-2, less than 4.00; in the assay on ACHN [2], 4.24.

Consider `C/C=C(\C)[C@H](O[C@@H]1O[C@H](CO[C@H]2O[C@H](CO)[C@@H](O)[C@H](O)[C@H]2O)[C@@H](O)[C@H](O)[C@H]1O)[C@H](C)/C=C(C)/C=C/C/C(C)=C/Cc1nc(OC)c(OC)c(O)c1C`, for which the pIC50 in the assay on 786-0 was less than 4.00; with ACHN [1], 4.68; with OS-RC-2, less than 4.00; in the assay with HK-2, less than 4.00.

Take `C/C=C(\C)[C@H](O[C@@H]1O[C@H](CO)[C@@H](O)[C@H](O)[C@H]1O)[C@H](C)/C=C(C)/C=C/C/C(C)=C/Cc1nc(OC)cc(O)c1C`: the negative logarithm of the IC50 (pIC50) in the assay on 786-0 is 4.82; in the assay with ACHN [1], 5.42; in the assay on OS-RC-2, 4.85.

For `C/C=C(\C)[C@H](O[C@@H]1O[C@H](CO)[C@@H](O)[C@H](O)[C@H]1O)[C@H](C)/C=C/C=C/C/C(C)=C/Cc1nc(OC)c(OC)c(O)c1C`, the results for the negative-log IC50 (pIC50) with 786-0, in the assay with ACHN [1] and in the assay with OS-RC-2 were 6.00, 6.51 and 5.59, respectively.

As to `C/C=C(\C)[C@H](O)[C@H](C)/C=C(C)/C=C(\C)C/C(C)=C/Cc1nc(OC)c(OC)c(O)c1C`, the negative-log IC50 (pIC50) was 4.30 in the assay on 786-0; 4.85 with ACHN [1]; 4.77 in the assay with OS-RC-2; 4.35 with HK-2; 4.17 in the assay with ACHN [2].

On to `COc1nc(C/C=C(\C)C/C=C/C(C)=C/[C@@H](C)[C@@H](O[C@@H]2O[C@H](CO)[C@@H](O)[C@H](O)[C@H]2O)[C@@]2(C)O[C@@H]2C)c(C)c(O)c1OC`, for which the negative logarithm of the IC50 (pIC50) in the assay on 786-0 is 4.72; in the assay with ACHN [1] it was 5.55; in the assay on OS-RC-2 it was 4.52.
